# KCNK9 block – KCNK9 potassium channel inhibitors, primary screen, HEK293 cells, thallium flux. FluxOR thallium flux fluorescence; stronger effect = lower value. B-score at 10 µM. 310,000 compounds, 1.2% hits. AID 488922, 2010;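 active = ratio B-score over 3 SD below the library mean, with starting fluorescence within 5 SD of its mean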;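 note: negative B-score means less thallium flux so channel inhibition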
# KCNK3 block – human KCNK3 channel inhibitors, primary screen, CHO cells, FluxOR thallium flux, B-score | Potassium channel subfamily K member 3 (Homo sapiens), O14649 | FluxOR fluorescence; stronger effect = lower value | B-score at 10 µM | 340,000 compounds, 0.84% hits | AID 602410, 2012;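 active = B-score under library mean minus 4 SD, starting fluorescence ratio at most library mean plus 5 SD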;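 note: more negative B-score means stronger inhibition of thallium flux through KCNK3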
# Kir21 block – inhibitors of mouse Kir2.1 inward-rectifier potassium channel. Inward rectifier potassium channel 2 (Mus musculus), P35561. HEK293-Kir2.1, FluxOR thallium flux fluorescence; stronger effect = lower value. B-score at 10 µM. 310,000 compounds, 0.85% hits. AID 1672, 2009;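 active = fluorescence ratio B-score at or below minus 3 SD of library scores, with starting-brightness B-score within 2 SD, cut at about -4.2 in these data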;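 note: channel flux triggered by added potassium and thallium sulfate stimulus; B-score of peak minus minimum fluorescence over baseline after thallium stimulus; more negative B-score means stronger Kir2.1 block with less thallium influx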
# hERG rescue – hERG rescue from dofetilide block, primary screen, cell-based, CHO-hERG, FluxOR thallium flux, dofetilide IC70; 310,000 compounds, 0.51% hits; activation (rescue from dofetilide block), less the hit threshold, % at 10 µM; dofetilide IC70 present; AID 1511, 2009; Voltage-gated inwardly rectifying potassium channel KCNH2 (Homo sapiens), Q12809;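 active = activation above the mean of controls blocked by dofetilide plus 5 SD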;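 note: thallium influx through hERG after potassium depolarization seen as dye fluorescence rise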
# KCNQ1 act – potentiators or activators of KCNQ1 channel, primary screen, cell-based, thallium flux, high-throughput; Potassium voltage-gated channel subfamily KQT member 1 (Homo sapiens), P51787; CHO-K1 KCNQ1, thallium flux FluxOR fluorescence; stronger effect = higher value; B-score at 10 µM; 310,000 compounds, 0.35% hits;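 active = fluorescence ratio B-score, a plate-corrected score, at least three library SD, with initial intensity B-score within 5 SD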
# Target sequence (P51787 whole entry, looked up): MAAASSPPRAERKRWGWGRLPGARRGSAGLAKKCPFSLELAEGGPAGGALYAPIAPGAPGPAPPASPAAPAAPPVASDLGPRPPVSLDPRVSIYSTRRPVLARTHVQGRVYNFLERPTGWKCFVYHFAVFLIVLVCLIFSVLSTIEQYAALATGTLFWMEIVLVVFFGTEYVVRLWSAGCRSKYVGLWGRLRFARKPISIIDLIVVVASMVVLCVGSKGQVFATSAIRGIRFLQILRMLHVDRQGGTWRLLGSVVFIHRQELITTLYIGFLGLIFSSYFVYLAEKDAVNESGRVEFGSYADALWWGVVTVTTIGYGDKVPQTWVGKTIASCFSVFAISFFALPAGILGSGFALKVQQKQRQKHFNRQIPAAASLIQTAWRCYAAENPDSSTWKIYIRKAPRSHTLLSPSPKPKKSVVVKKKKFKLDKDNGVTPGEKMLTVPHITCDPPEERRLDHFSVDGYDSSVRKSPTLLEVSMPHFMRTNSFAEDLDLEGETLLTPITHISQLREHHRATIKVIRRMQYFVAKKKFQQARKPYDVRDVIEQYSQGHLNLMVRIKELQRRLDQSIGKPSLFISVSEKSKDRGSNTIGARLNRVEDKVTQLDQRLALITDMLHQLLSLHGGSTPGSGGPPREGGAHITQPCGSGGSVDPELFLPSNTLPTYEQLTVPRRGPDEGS
#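 Assay system: CHO-K1 cells stably expressing KCNQ1; Medium: assay buffer with matched DMSO; Also added: K+/Tl+ depolarizing stimulus; Dosing: single dose; Timing: dye 90 min, compound 20 min, room temperature; Measured by: kinetic FluxOR thallium fluorescence, 10-s 1-Hz baseline, 110-s post-stimulus read; Read-out: peak-minus-minimum fluorescence over initial fluorescence, negative-control normalized, B-scored.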
# KCNQ1 inh – inhibitors of human KCNQ1 channel, primary screen, cell-based, thallium flux, high-throughput; CHO-K1 KCNQ1, FluxOR thallium flux fluorescence; stronger effect = higher value; B-score at 10 µM; 310,000 compounds, 1.3% hits; AID 2642, 2010;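 active = compounds whose thallium flux B-score, printed positive for inhibition, exceeds three library SD while starting fluorescence stays within three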;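 note: channel opened by potassium depolarization with thallium stimulus after 20 min compound exposure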
# KCNK9 inh conf – KCNK9 potassium channel inhibitors, confirmation, HEK293 cells, thallium flux, duplicate. shares compounds with KCNK9 block. FluxOR thallium flux fluorescence. inhibition, % at 10 µM. 4,900 compounds, 43% hits;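 active = thallium signal inhibited by more than 5 SD of the compound-free buffer control wells, on both duplicate plates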;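 note: 0% = assay buffer control wells without compound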
# Kir21 sel – mouse Kir2.1 channel inhibition, confirmation, selectivity assay for KCNK9 modulator project, cell-based, HEK293, thallium flux; shares compounds with KCNK9 block; Kir2.1 cells, FluxOR thallium flux fluorescence; inhibition, % at 10 µM; 4,900 compounds, 4% hits; AID 492993, 2010;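 active = thallium signal drop more than 5 SD beyond the mean of the no-compound control wells, seen in both duplicate plates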;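 note: signal is fluorescence rise after thallium addition divided by baseline fluorescence; plate controls were assay buffer only for no effect and full block by chlorpromazine control for full effect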
# KCNK9 uninduced – thallium flux in non-induced HEK293 cells, confirmation, counter-screen for KCNK9 inhibitor project, cell-based, second counter screen, non-induced KCNK9-HEK293; FluxOR thallium flux; shares compounds with KCNK9 block; inhibition, % at 10 µM; 4,900 compounds, 40% hits;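 active = thallium signal drop beyond 5 SD of the untreated control mean, on both duplicate plates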;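 note: plate controls were buffer only IC0 wells for no effect and SID17386958 at its maximal inhibitory level for full effect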
# * hit, by the source's call; i = inactive; nt = no result shown. Shown are actives, neighbours in structure and some others; about 3.8% of the full set was active somewhere.
SMILES,KCNK9 block,KCNK3 block,Kir21 block,hERG rescue,KCNQ1 act,KCNQ1 inh,KCNK9 inh conf,Kir21 sel,KCNK9 uninduced
COCc1cc(N2CCOCC2)nc(SCc2ccc(Cl)cc2)n1,i,i,0.23,-4,i,i,nt,nt,nt
CCOC(=O)c1c(NC(=O)C(C)OC(=O)C2=COCCO2)sc2c1CCCC2 (stereo unspecified),nt,i,nt,nt,nt,nt,nt,nt,nt
CCOC(=O)N1CCN(C(=O)c2cc3c(s2)-c2c(C)cccc2OC3)CC1,i,i,-0.01,-4,i,i,nt,nt,nt
CCCCC(CC)COC1(c2ccccc2)OC(=O)c2ccccc21 (stereo unspecified),-18*,i,-0.12,-6,i,i,76%*,i,50%*
CN(C)C(=S)NC(=S)Nc1ccc2ccccc2c1,nt,i,nt,nt,nt,nt,nt,nt,nt
O=C(/C=C/c1ccc(Cl)c(Cl)c1)N1CCOCC1,i,i,1.4,-6,i,i,nt,nt,nt
C=CCN1C(=O)C(Cc2ccccc2)S/C1=N/N=C/c1cccs1 (stereo unspecified),i,i,-1.4,-9,i,8*,i,i,i
COc1cccc2c1[C@@H]1CN(CCCCn3c(=O)[nH]c4c(sc5ncc(-c6ccccc6)nc54)c3=O)C[C@@H]1CO2,nt,i,nt,nt,nt,nt,nt,nt,nt
CN(C)C=Nc1nonc1-c1ccc(Cl)cc1,i,i,-0.02,2,i,i,nt,nt,nt
Cc1ccc(C)n1-n1c(C)nc2sc(-c3ccccc3)cc2c1=O,i,i,-1.9,-11,i,i,i,i,i
COc1cccc(N(CC(=O)N2CCOCC2)S(C)(=O)=O)c1,i,i,-0.01,-8,i,i,nt,nt,nt
COc1ccc(C(=O)C(c2ccccc2)N2CCOCC2)cc1 (stereo unspecified),i,i,-1.7,-3,i,i,nt,nt,nt
CCCCN(CC)C(=O)c1cc2cc3ccc(Cl)cc3nc2o1,-8.5*,i,1.1,-6,i,i,44%*,i,i
Cc1cc(N)n2ncc(-c3cccc(Br)c3)c2n1,nt,i,nt,nt,nt,nt,nt,nt,nt
CCN(CC(=O)Nc1cc(Cl)ccc1C)C(=O)Cc1sc(C)nc1-c1ccc(F)cc1,-9.8*,-9.7*,-1.3,-15,i,i,i,i,30%*
O=C(COc1cccc(Cl)c1Cl)NC1CC1,nt,i,nt,nt,nt,nt,nt,nt,nt
CN(C)/C=C(/C#N)C(=O)c1cccc(Oc2ccc(C(C)(C)C)cc2)c1,i,i,0.47,-11,i,i,i,i,42%*
Cc1cccc(NC(=O)C(c2ccccc2Cl)N2CCOCC2)c1 (stereo unspecified),i,i,-0.11,-12,i,i,nt,nt,nt
